In series [1] the target is Acetylcholinesterase (Homo sapiens, UniProt P22303). As to the kind of experiment: Inhibition of human acetylcholinesterase from erythrocytes (RBC).
For series [2], the target named is Cholinesterase (Homo sapiens, UniProt P06276). As to the kind of experiment: Inhibition of human Butyrylcholinesterase. In a few lines: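 Compounds in Tween 80/EtOH 3:1 were diluted in half-log steps to 0.3 nM–[…] final and preincubated with enzyme in pH 8.0 buffer for 30 min at RT. Run on four occasions. IC50 from logit activity versus log concentration.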

Series [3] in a line: In vivo half life of the compound. Type of series: ADME, organism-based.

Acetylcholinesterase, sequence (P22303 whole entry): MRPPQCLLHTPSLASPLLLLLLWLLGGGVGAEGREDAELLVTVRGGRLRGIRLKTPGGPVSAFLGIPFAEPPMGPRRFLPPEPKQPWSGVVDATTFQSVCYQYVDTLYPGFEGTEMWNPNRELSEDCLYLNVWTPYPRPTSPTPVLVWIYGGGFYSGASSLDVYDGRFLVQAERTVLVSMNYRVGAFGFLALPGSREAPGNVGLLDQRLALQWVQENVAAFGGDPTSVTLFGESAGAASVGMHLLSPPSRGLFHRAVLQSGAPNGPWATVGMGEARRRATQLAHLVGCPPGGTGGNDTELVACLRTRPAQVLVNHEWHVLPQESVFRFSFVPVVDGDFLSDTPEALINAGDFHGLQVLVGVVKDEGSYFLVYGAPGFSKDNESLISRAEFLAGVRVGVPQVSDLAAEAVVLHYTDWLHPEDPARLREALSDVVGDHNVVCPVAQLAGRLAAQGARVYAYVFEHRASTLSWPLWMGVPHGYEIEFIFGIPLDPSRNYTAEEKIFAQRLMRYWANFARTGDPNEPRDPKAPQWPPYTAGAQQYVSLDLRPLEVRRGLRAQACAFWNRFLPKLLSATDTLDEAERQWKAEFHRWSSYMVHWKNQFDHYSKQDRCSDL
Cholinesterase, sequence (P06276 whole entry): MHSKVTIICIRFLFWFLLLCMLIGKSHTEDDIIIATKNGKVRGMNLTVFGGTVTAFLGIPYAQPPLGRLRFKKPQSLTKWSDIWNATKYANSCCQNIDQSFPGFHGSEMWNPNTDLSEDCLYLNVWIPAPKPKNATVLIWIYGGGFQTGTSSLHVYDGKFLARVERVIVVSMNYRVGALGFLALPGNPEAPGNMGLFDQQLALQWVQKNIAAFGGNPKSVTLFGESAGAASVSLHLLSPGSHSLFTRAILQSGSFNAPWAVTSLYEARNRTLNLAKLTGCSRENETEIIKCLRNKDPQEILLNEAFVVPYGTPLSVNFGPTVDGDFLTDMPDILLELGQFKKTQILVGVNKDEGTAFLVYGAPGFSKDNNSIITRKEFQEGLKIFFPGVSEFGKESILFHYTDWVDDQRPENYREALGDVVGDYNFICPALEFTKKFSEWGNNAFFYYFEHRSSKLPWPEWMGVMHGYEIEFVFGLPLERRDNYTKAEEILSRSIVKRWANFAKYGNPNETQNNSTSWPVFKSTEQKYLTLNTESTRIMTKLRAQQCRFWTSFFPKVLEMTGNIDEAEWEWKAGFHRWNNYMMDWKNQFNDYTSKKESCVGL

For `CN1CC[C@@]2(C)c3cc(OC(=O)Nc4ccccc4)ccc3N(C=O)C12` (stereo not given in full), the IC50 (usually the midpoint of a concentration-inhibition curve) in series [1] was found to be 780 nM; in series [2] it was 1470 nM. Taken in the same sequence, the figures for `CNC(=O)Oc1ccc2c(c1)[C@@]1(C)CCN(C)C1N2Cc1ccccc1` (stereo not given in full) were 2850 nM and 1590 nM. As for `CN1CC[C@@]2(C)c3cc(OC(=O)Nc4ccccc4)ccc3N(Cc3ccccc3)C12` (stereo not given in full), the half-inhibitory concentration (IC50) in series [1] was 245 nM; in series [2] it was 85.3 nM. In series [2], `CN1CC[C@@]2(C)c3cc(OC(=O)Nc4ccccc4)ccc3NC12` (stereo not given in full) returned an IC50 of 516 nM. That is a sub-micromolar value.

On to `CNC(=O)Oc1ccc2c(c1)[C@]1(C)CCN(C)C1N2` (stereo not given in full), for which the IC50 in series [1] came out at 56.7 nM; in series [2] it was 6.8 nM. On to `CN1CC[C@@]2(C)c3cc(OC(=O)Nc4ccccc4)ccc3N(C)C12` (stereo not given in full), for which the half-life – broadly, the time in which the quantity being followed falls by half – in series [3] was 8 h. Also, the values for the IC50 in series [1] and in series [2] were 24 nM and 1300 nM, respectively. On to `CN1CC[C@]2(C)c3cc(OC(=O)Nc4ccccc4)ccc3N(C)C12` (stereo not given in full), for which the results for the IC50 in series [1] and in series [2] were 3500 nM and 23500 nM, respectively. Taken in the same sequence, the figures for `CNC(=O)Oc1ccc2c(c1)[C@]1(C)CCN(C)C1N2Cc1ccccc1` (stereo not given in full) were 161 nM and 21.8 nM. Taken in the same sequence, the figures for `CN1CC[C@]2(C)c3cc(OC(=O)Nc4ccccc4)ccc3NC12` (stereo not given in full) were 5650 nM and 1750 nM. Taken in the same sequence, the figures for `CNC(=O)Oc1ccc2c(c1)[C@@]1(C)CCN(C)C1N2` (stereo not given in full) were 2190 nM and 1120 nM. Turning to `CNC(=O)Oc1ccc2c(c1)[C@]1(C)CCN(C)C1N2C=O` (stereo not given in full), the figures for the half-inhibitory concentration (IC50) in series [1] and in series [2] were 387 nM and 46 nM, respectively. On the same counts, the results for `CN1CC[C@]2(C)c3cc(OC(=O)Nc4ccccc4)ccc3N(Cc3ccccc3)C12` (stereo not given in full) are 11200 nM and 7090 nM. For the molecule `CNC(=O)Oc1ccc2c(c1)[C@]1(C)CCN(C)[C@@H]1N2C` [PHYSOSTIGMINE], the half-life in series [3] turned out to be 1 h.

(Values after ChEMBL document CHEMBL1130392, “Total syntheses and anticholinesterase activities of (3aS)-N(8)-norphysostigmine, (3aS)-N(8)-norphenserine, their antipodal isomers, and other N(8)-substituted analogues” (J Med Chem, 1997).)
